Each structure is given as a SMILES string.

For orientation: IC50 means the midpoint of a concentration-inhibition curve.

One series has as its system MDA-MB-231. Nature of the series: Antiproliferative activity against human MDA-MB-231 cells by MTT assay. The series is classed as functional, cell-based. The method, boiled down: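 MDA-MB-231 cells in DMEM with 10% FBS, 2 mM L-glutamine and penicillin/streptomycin were seeded at 2.5×10^4 cells/mL and held 24 h at 37°C. They then got ethanol-stock compound over 1 nM–100 μM (vehicle 1% v/v ethanol) for 72 h. MTT at 1 mg/mL final was added for 2 h in the dark, then DMSO for 20 min before absorbance. Untreated = 100% viability. IC50 is the mean ± S.E.M. of ≥3 triplicate experiments.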
On the technique in general: Tetrazolium assays rely on reduction of a dye to a coloured formazan, in cell work by metabolically active cells.

A further series relates to MCF7. The experiment in a line: Antiproliferative activity against human MCF7 cells by MTT assay. The series is classed as functional, cell-based. The gist of the method: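 MCF-7 cells grown in Eagle's MEM with 10% FBS, 2 mM L-glutamine, penicillin/streptomycin and 1% non-essential amino acids. Seeded at 2.5×10^4 cells/mL, left 24 h at 37°C, then treated 72 h across 1 nM–100 μM from ethanol stocks (vehicle 1% v/v). MTT at 1 mg/mL final for 2 h in darkness, DMSO solubilisation, absorbance read. IC50 is the mean of at least three experiments in triplicate.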

A short description of series [1]: Inhibition of bovine tubulin polymerization assessed as concentration required for 50% Vmax inhibition by spectrophotometry. The arrangement: species or system Bos taurus.
Series [2] is described as follows: Cytotoxicity against CD-1 mouse mammary epithelial cells seeded at 25000 cells/ml assessed as viable cells at 10 uM after 72 hrs by alamar blue assay. To be noted: read-out: Activity. The series is classed as cell-based, Epithelial cell. The gist of the method: (§1)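 Primary mammary epithelial cells came from 14-18 day pregnant CD-1 mice and were seeded at 25,000 or 50,000 cells/mL. After 24 h they were exposed 72 h to 1 nM–100 μM compound from ethanol stocks (vehicle ethanol 1% v/v). Viability was read with alamar blue.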
(The colour change of resazurin is a common sign of viable cells or microbes.)

The nature of series [3]: Cytotoxicity against CD-1 mouse mammary epithelial cells seeded at 25000 cells/ml assessed as viable cells at IC50 after 72 hrs by alamar blue assay. The series is classed as cell-based, Epithelial cell. Conditions: read-out: Activity. The method, boiled down:
as §1

Series [4] in a line: Inhibition of bovine tubulin polymerization by spectrophotometry. Also noted: species or system Bos taurus. The method, boiled down:
(§2)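 Purified bovine tubulin was mixed with GTP and polymerisation started by warming from 4 °C to 37 °C. Absorbance at 340 nm was recorded every 30 s for 60 min at 37 °C, with 1% v/v ethanol as vehicle. Fold change in Vmax was calculated against the ethanol control. Runs were in triplicate.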

For the next series, the species on record is Bos taurus. The experiment in a line: Inhibition of bovine tubulin polymerization assessed as reduction in Vmax at 10 uM by spectrophotometry. The method, boiled down: as §2
The nature of series [5]: Cytotoxicity against CD-1 mouse mammary epithelial cells seeded at 50000 cells/ml assessed as viable cells at IC50 after 72 hrs by alamar blue assay. The series is classed as cell-based, Epithelial cell. To be noted: read-out: Activity. The method, boiled down: as §1
Series [6] is described as follows: Cytotoxicity against CD-1 mouse mammary epithelial cells seeded at 50000 cells/ml assessed as viable cells at 10 uM after 72 hrs by alamar blue assay. It counts as cell-based, Epithelial cell. To be noted: read-out: Activity. The method, boiled down: as §1

With `COc1ccc([C@@H]2[C@@H](c3ccsc3)C(=O)N2c2cc(OC)c(OC)c(OC)c2)cc1O`, the half-inhibitory concentration (IC50) is 0.049 µM in the series with MDA-MB-231 and 0.01 µM with MCF7.

In the case of `COc1ccc([C@@H]2C(c3ccc4ccccc4c3)C(=O)N2c2cc(OC)c(OC)c(OC)c2)cc1` (mixture of isomers), the concentration for half-maximal inhibition (IC50) with MCF7 came to 2.5 µM.

Compound `COc1ccc([C@H]2N(c3cc(OC)c(OC)c(OC)c3)C(=O)C2(c2ccccc2)c2ccccc2)cc1` (mixture of isomers) yielded an IC50 in the series with MCF7 of 43.2 µM.

In turn, `COc1ccc([C@@H]2C(c3cc4ccccc4s3)C(=O)N2c2cc(OC)c(OC)c(OC)c2)cc1` (mixture of isomers) returned an IC50 in the series with MCF7 of 0.85 µM.

For the compound `COc1ccc([C@@H]2[C@@H](C(O)c3ccc(C)s3)C(=O)N2c2cc(OC)c(OC)c(OC)c2)cc1` (some centres undefined), in the series with MCF7, half-maximal inhibition (IC50) required 1.26 µM.

With `COc1ccc([C@@H]2C(Cc3cccs3)C(=O)N2c2cc(OC)c(OC)c(OC)c2)cc1` (mixture of isomers), in the series on MCF7, the half-inhibitory concentration (IC50) was 1.64 µM.

As to `COc1ccc([C@@H]2[C@@H](c3cccs3)C(=O)N2c2cc(OC)c(OC)c(OC)c2)cc1N`, the IC50 with MDA-MB-231 worked out at 0.11 µM; with MCF7, 0.042 µM.

`COc1ccc(C2/C(=C/c3ccc(C)s3)C(=O)N2c2cc(OC)c(OC)c(OC)c2)cc1` (centres undefined): the IC50 in the series on MCF7 came to 0.58 µM.

For `COc1ccc([C@@H]2[C@@H](C(=O)c3cccs3)C(=O)N2c2cc(OC)c(OC)c(OC)c2)cc1`, in the series with MCF7, the concentration for half-maximal inhibition (IC50) is 0.95 µM.

For `COc1ccc([C@@H]2C(c3cc4ccccc4n3C)C(=O)N2c2cc(OC)c(OC)c(OC)c2)cc1` (some centres undefined), in the series on MCF7, it took 6.6 µM to reach half-maximal inhibition (IC50).

Consider `COc1ccc([C@@H]2[C@@H](c3cccs3)C(=O)N2c2cc(OC)c(OC)c(OC)c2)cc1O`, for which the IC50 in [1] is 1.37 µM; in [4], 6.25 µM; in the series on MDA-MB-231 it was 0.18 µM; in the series with MCF7 it was 0.007 µM. In addition, the viability at 72 h, 10 µM amounted to 71.2% in [2] and 74.8% in series [6]. Moreover, the figures for the viability at 72 h in series [3] and in series [5] were 90.7% and 90.6%, respectively. Also, the fold change (FC) in the series filed under Bos taurus worked out at 3.2.

With `COc1ccc([C@H]2N(c3cc(OC)c(OC)c(OC)c3)C(=O)C2(C)c2ccccc2)cc1` (mixture of isomers), the IC50 with MCF7 stood at 43.5 µM.

On to `COc1ccc([C@@H]2[C@@H](C(O)c3ccsc3)C(=O)N2c2cc(OC)c(OC)c(OC)c2)cc1` (mixture of isomers), for which the IC50 with MCF7 came to 0.99 µM.

Take `COc1ccc([C@@H]2C(C3CCCCC3)C(=O)N2c2cc(OC)c(OC)c(OC)c2)cc1` (mixture of isomers): 0.58 µM corresponded to half-maximal inhibition in the series with MCF7 (IC50).

Values taken from ChEMBL document CHEMBL1765074, “Synthesis, evaluation and structural studies of antiproliferative tubulin-targeting azetidin-2-ones” (Bioorg Med Chem, 2011).
